{"data": "Published values collected from several papers", "note": "Lines come from different studies, so protocols differ."}
{"Compound": "Cc1cc(C(C)(C)C)c(O)c(C(C)(C)C)c1", "assay": "DPPH scavenging, absorbance", "setting": "30 min", "measurement": "IC50", "result": "308 µM"}
{"Compound": "O=C(NCc1ccc(Cl)cc1)C1CC1c1ccccc1 (stereo not drawn)", "tested on": "Chikungunya virus", "assay": "viral replication, luciferase", "system": "BHK-21", "setting": "16 h", "measurement": "IC50", "result": "> 100 µM"}
{"Compound": "COc1ccc(O)c(C(C)(C)C)c1", "assay": "DPPH scavenging, absorbance", "measurement": "IC50", "result": "10.1 µg/mL"}
{"Compound": "C[C@H]1COc2c(N3CCN(C)CC3)c(F)cc3c(=O)c(C(=O)O)cn1c23", "tested on": "Haemophilus influenzae", "assay": "microbial growth", "measurement": "MIC", "result": "> 4 µg/mL"}
{"Compound": "O=c1[nH]cnc2c1nnn2-c1cccc(Cl)c1", "tested on": "Chikungunya virus", "assay": "viral replication, luciferase", "system": "BHK-21", "setting": "16 h", "measurement": "IC50", "result": "> 100 µM"}
{"Compound": "CO/N=C1\\CN(c2nc3c(cc2F)c(=O)c(C(=O)O)cn3C2CC2)CC1CN (stereo not drawn)", "tested on": "Haemophilus influenzae", "assay": "microbial growth", "measurement": "MIC", "result": "2 µg/mL"}
{"Compound": "O=C(Nc1ncc([N+](=O)[O-])s1)c1ccccc1O", "tested on": "Chikungunya virus", "assay": "viral replication, luciferase", "system": "BHK-21", "setting": "16 h", "measurement": "IC50", "result": "13.1 µM"}
{"Compound": "COc1c2c(cc3c1OCO3)[C@]13C=C[C@H](OC)C[C@@H]1[N@](C2)C[C@H]3OC(=O)c1ccc2ccccc2c1", "tested on": "SAOS-2", "assay": "cell growth or viability, WST-1", "measurement": "IC50", "result": "> 10 µM"}
{"Compound": "CC(Cc1ccc(O)cc1)NCC(O)c1cc(O)cc(O)c1 (stereo not drawn)", "tested on": "THP-1", "assay": "TNF-α release, inhibitor", "setting": "17 h, LPS-stimulated", "measurement": "IC50", "result": "0.12 µM"}
{"Compound": "O=C(Nc1ncc([N+](=O)[O-])s1)c1cc(Cl)ccc1Cl", "tested on": "Chikungunya virus", "assay": "viral replication, luciferase", "system": "BHK-21", "setting": "16 h", "measurement": "IC50", "result": "8.3 µM"}
{"Compound": "COc1c(N2CCNC(C)C2)c(F)cc2c(=O)c(C(=O)O)cn(C3CC3)c12 (stereo not drawn)", "tested on": "Haemophilus influenzae", "assay": "microbial growth", "measurement": "MIC", "result": "> 4 µg/mL"}
{"Compound": "CCCCCCCCCOc1ccc2[nH]cc(CCN)c2c1", "tested on": "FaDu", "assay": "cell growth or viability", "setting": "72 h", "measurement": "IC50", "result": "7.3 µM"}
